In ChEMBL document CHEMBL1145047, “Design, synthesis, and evaluation of substituted phenylpropanoic acid derivatives as human peroxisome proliferator activated receptor activators. Discovery of potent and human peroxisome proliferator activated receptor alpha subtype-selective activators” (J Med Chem, 2003) one finds IA and EC50 data, which are given here for 40 compounds.

Experiment [1] addresses T1, Peroxisome proliferator-activated receptor delta (Homo sapiens) (UniProt Q03181).
T1 sequence (whole entry): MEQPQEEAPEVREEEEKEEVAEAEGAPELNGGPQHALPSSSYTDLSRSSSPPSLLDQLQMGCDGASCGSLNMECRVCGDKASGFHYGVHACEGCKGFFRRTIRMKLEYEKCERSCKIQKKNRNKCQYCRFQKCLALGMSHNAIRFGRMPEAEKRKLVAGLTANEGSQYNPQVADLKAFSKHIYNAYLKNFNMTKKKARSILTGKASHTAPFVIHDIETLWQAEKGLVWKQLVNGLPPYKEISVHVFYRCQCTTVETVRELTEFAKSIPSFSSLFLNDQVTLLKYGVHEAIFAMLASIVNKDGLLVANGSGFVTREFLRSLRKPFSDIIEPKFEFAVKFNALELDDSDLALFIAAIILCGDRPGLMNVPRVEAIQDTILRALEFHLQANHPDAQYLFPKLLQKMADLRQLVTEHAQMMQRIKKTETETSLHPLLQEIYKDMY
Description: (§1) Agonist activity on Gal4 chimeric human Peroxisome proliferator activated receptor delta expressed in CHO-K1 cells. The format is functional, cell-based. The method, boiled down:
(§2)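 GAL4–human PPAR LBD chimera, reporter assay in CHO-K1 cells. Cells seeded at 5 × 10⁴/well in Ham's F12 with 10% FCS for 24 h at 37 °C. Cotransfected for 2 h (lipofectamine) per well with 40 ng GAL4/PPAR LBD, 400 ng pFR-Luc and 5 ng pRL-TK. Compounds applied for 20 h at 37 °C, then luciferase read from cell lysates. EC50 is 50% of maximal reporter activity, from curve fit, n = 3.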

Experiment [2] addresses T2, Peroxisome proliferator-activated receptor alpha (Homo sapiens, UniProt Q07869).
T2 sequence (Q07869 whole entry): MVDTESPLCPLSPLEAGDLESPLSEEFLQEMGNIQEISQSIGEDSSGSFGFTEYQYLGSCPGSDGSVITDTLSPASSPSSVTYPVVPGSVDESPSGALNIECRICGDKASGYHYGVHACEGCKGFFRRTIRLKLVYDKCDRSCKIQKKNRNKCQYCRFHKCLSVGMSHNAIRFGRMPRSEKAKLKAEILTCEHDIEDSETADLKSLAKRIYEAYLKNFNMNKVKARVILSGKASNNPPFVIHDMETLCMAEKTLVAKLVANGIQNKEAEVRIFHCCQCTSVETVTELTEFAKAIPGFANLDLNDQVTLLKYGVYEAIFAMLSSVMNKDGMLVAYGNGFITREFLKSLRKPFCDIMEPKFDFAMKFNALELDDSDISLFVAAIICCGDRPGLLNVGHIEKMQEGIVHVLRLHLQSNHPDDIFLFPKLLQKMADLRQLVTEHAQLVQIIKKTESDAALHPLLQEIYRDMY
The format is functional, cell-based.

In experiment [3] the target is T3, Peroxisome proliferator-activated receptor gamma (Homo sapiens, UniProt P37231).
T3 sequence (P37231 whole entry): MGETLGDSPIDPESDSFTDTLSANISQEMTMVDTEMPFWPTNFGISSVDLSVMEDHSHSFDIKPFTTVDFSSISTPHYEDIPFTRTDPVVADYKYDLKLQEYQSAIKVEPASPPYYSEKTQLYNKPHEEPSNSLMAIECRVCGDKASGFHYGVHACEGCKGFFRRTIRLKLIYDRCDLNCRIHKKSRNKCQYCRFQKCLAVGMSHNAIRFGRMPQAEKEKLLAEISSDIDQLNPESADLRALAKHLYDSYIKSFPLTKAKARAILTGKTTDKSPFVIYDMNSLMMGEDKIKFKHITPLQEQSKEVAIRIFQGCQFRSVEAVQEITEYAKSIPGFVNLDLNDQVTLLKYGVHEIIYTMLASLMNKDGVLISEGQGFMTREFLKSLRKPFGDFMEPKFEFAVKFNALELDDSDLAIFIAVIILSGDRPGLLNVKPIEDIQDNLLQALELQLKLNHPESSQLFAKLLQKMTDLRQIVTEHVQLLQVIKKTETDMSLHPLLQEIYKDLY

For experiment [4], the target named is T4, Peroxisome proliferator-activated receptor alpha (Homo sapiens) (UniProt Q07869).
T4 sequence (whole entry): T2 sequence (Q07869 whole entry)
Description: Agonist activity on Gal4 chimeric human Peroxisome proliferator activated receptor alpha expressed in CHO-K1 cells. The format is functional, cell-based. The essentials: as §2

Experiment [5] has as its target T5, Peroxisome proliferator-activated receptor gamma (Homo sapiens) (UniProt P37231).
T5 sequence (whole entry): T3 sequence (P37231 whole entry)
Nature of the experiment: In vitro effective concentration for agonist activity on human Peroxisome proliferator activated receptor gamma-Gal4 chimeric receptor in transfected CHO-K1 cells at 10 uM. The format is functional, cell-based.

For experiment [6], the target named is T1, Peroxisome proliferator-activated receptor delta (Homo sapiens). Description: In vitro effective concentration for agonist activity on human Peroxisome proliferator activated receptor delta-GAL4 chimeric receptor in transfected CHO-K1 cells; inactive. The format is functional, cell-based. The method, boiled down: as §2
Experiment [7] addresses T6, Peroxisome proliferator-activated receptor delta (Homo sapiens, UniProt Q03181).
T6 sequence (Q03181 whole entry): T1 sequence (whole entry)
Described as §1. The format is functional, cell-based.

The target in experiment [8] is T1, Peroxisome proliferator-activated receptor delta (Homo sapiens). Description: In vitro effective concentration for agonist activity on human Peroxisome proliferator activated receptor delta-GAL4 chimeric receptor in transfected CHO-K1 cells at 10 uM; inactive. The format is functional, cell-based.

Activity calls are given as the source filed them. The calls are words filed in the database; no cut-off is given here.

With `CCC(Cc1ccc(OC)c(C(=O)NCc2ccc(CCc3ccccc3)cc2)c1)C(=O)O` (stereo not given), the IA result in experiment [1] is “inactive”. In addition, the EC50 was found to be 5.6 µM in experiment [2] and 5.4 µM in experiment [3].
Regarding `COc1ccc(CC(C(=O)O)c2ccccc2)cc1C(=O)NCc1ccc(C(F)(F)F)cc1` (stereo not given), the IA result in experiment [1], in experiment [4] and in experiment [5] was “inactive” in each case.
For the compound `CCC(Cc1ccc(OC)c(C(=O)N(C)Cc2ccc(C(F)(F)F)cc2)c1)C(=O)O` (stereo not given), the IA entry in experiment [1], in experiment [4] and in experiment [5] was “inactive” each time.
As to `CCC(Cc1ccc(OC)c(C(=O)NCc2ccccc2OC)c1)C(=O)O` (stereo not given), the IA entry in experiment [1] and in experiment [5] was “inactive” throughout. In experiment [2], this compound gave an EC50 of 9.4 µM.
As for `COc1ccc(CC(Sc2ccccc2)C(=O)O)cc1C(=O)NCc1ccc(C(F)(F)F)cc1` (stereo not given), the IA entry in experiment [1], in experiment [4] and in experiment [5] was “inactive” each time.
In turn, `CCC(Cc1ccc(OC)c(C(=O)NCc2ccc(Cl)cc2)c1)C(=O)O` (stereo not given) returned an EC50 in experiment [2] of 3 µM. Besides, the IA result in experiment [5] and in experiment [6] was “inactive” in each case.
For `COc1ccc(CC(C)C(=O)O)cc1C(=O)NCc1ccc(C(F)(F)F)cc1` (stereo not given), in experiment [5], the IA result is “inactive”.
In the case of `CCC(Cc1ccc(OC)c(C(=O)NCc2ccc(OCc3ccccc3)cc2)c1)C(=O)O` (stereo not given), the IA result in experiment [1] and in experiment [5] was “inactive” in each case. Also, the midpoint of the response in experiment [2], the EC50, lay at 1.5 µM.
For the compound `COc1ccc(CCC(=O)O)cc1C(=O)NCc1ccc(C(F)(F)F)cc1`, the IA entry in experiment [1] and in experiment [5] was “inactive” in each case.
With `CCCC(Cc1ccc(OC)c(C(=O)NCc2ccc(C(F)(F)F)cc2)c1)C(=O)O` (stereo not given), in experiment [5], the IA result was “inactive”.
Regarding `CCC(Cc1ccc(OC)c(CC(=O)Nc2ccc(C(F)(F)F)cc2)c1)C(=O)O` (stereo not given), the IA entry in experiment [1] and in experiment [5] was “inactive” each time.
For the compound `CCCCC(Cc1ccc(OC)c(C(=O)NCc2ccc(C(F)(F)F)cc2)c1)C(=O)O` (stereo not given), the IA result in experiment [6] is “inactive”.
For the compound `COc1ccc(CC(C)(C)C(=O)O)cc1C(=O)NCc1ccc(C(F)(F)F)cc1`, the IA result in experiment [1] and in experiment [5] was “inactive” each time.
For `CCC(CC)(Cc1ccc(OC)c(C(=O)NCc2ccc(C(F)(F)F)cc2)c1)C(=O)O`, the IA entry in experiment [1] and in experiment [5] was “inactive” in each case.
As to `CCC(Cc1ccc(OC)c(C(=O)NCCc2ccc(C(F)(F)F)cc2)c1)C(=O)O` (stereo not given), the IA entry in experiment [5] is “inactive”.
The same measure, in the same setting: then `CCC(Cc1ccc(OC)c(CNCc2ccc(C(F)(F)F)cc2)c1)C(=O)O` (stereo not given), with “inactive”.
As to `CCSC(Cc1ccc(OC)c(C(=O)NCc2ccc(C(F)(F)F)cc2)c1)C(=O)O` (stereo not given), the EC50 in experiment [2] amounted to 1.6 µM; in experiment [7] it was 3 µM; in experiment [3], 2.8 µM.
Regarding `CCC(Cc1ccc(OC)c(C(=O)NCc2cccc(C(F)(F)F)c2)c1)C(=O)O` (stereo not given), the EC50 in experiment [2] is 1.8 µM. Also, the IA entry in experiment [8] and in experiment [5] was “inactive” in each case.
With `CCC(Cc1ccc(OC)c(NC(=O)Cc2ccc(C(F)(F)F)cc2)c1)C(=O)O` (stereo not given), the IA result in experiment [1] and in experiment [5] was “inactive” throughout.
For the compound `CCC(Cc1ccc(OC)c(C(=O)NCc2ccc(Oc3ccccc3)cc2)c1)C(=O)O` (stereo not given), the EC50 in experiment [2] turned out to be 0.09 µM; in experiment [7], 3 µM; in experiment [3], 2.4 µM.
Regarding `CCC(Cc1ccc(OC)c(C(=O)Nc2ccc(C(F)(F)F)cc2)c1)C(=O)O` (stereo not given), the IA result in experiment [1] and in experiment [5] was “inactive” each time.
Regarding `COc1ccc(CC(Oc2ccccc2)C(=O)O)cc1C(=O)NCc1ccc(C(F)(F)F)cc1` (stereo not given), the IA result in experiment [1], in experiment [4] and in experiment [5] was “inactive” throughout.
For the compound `CCC(Cc1ccc(OC)c(C(=O)NCc2cccc(Oc3ccccc3)c2)c1)C(=O)O` (stereo not given), the IA entry in experiment [1] was “inactive”. Also, the figures for the EC50 in experiment [2] and in experiment [3] were 0.4 µM and 6.2 µM, respectively.
In the case of `COc1ccc(CC(C(=O)O)C(C)C)cc1C(=O)NCc1ccc(C(F)(F)F)cc1` (stereo not given), the IA entry in experiment [1] and in experiment [5] was “inactive” in each case.
With `COc1ccc(CC(OC)C(=O)O)cc1C(=O)NCc1ccc(C(F)(F)F)cc1` (stereo not given), the IA entry in experiment [1] and in experiment [5] was “inactive” in each case.
As for `CCC(Cc1ccc(OC)c(C(=O)NCc2cccc(OC)c2)c1)C(=O)O` (stereo not given), the IA result in experiment [1] is “inactive”. For the same compound, in experiment [2], the EC50 worked out at 3.1 µM.
Turning to `CCC(Cc1ccc(OC)c(C(=O)NCc2ccc(-c3ccccc3)cc2)c1)C(=O)O` (stereo not given), in experiment [1], the IA result is “inactive”. This compound showed an EC50 in experiment [3] of 4 µM.
Take `CCC(Cc1ccc(OC)c(C(=O)NCc2ccc(OC)cc2)c1)C(=O)O` (stereo not given): the EC50 was 1.2 µM in experiment [2] and 6.6 µM in experiment [7]. The IA entry in experiment [5] was “inactive”.
Turning to `CCC(Cc1ccc(OC)c(C(=O)NCc2ccccc2Oc2ccccc2)c1)C(=O)O` (stereo not given), the IA entry in experiment [1], in experiment [4] and in experiment [5] was “inactive” each time.
As for `CCC(Cc1ccc(OC)c(C(=O)CCc2ccc(C(F)(F)F)cc2)c1)C(=O)O` (stereo not given), the IA result in experiment [8] is “inactive”.
On to `COc1ccc(CC(SCc2ccccc2)C(=O)O)cc1C(=O)NCc1ccc(C(F)(F)F)cc1` (stereo not given), for which the IA result in experiment [1], in experiment [4] and in experiment [5] was “inactive” in each case.
As for `COc1ccc(CCCC(=O)O)cc1C(=O)NCc1ccc(C(F)(F)F)cc1`, the IA result in experiment [1] was “inactive”.
In the case of `CCC(Cc1ccc(OC)c(C(=O)NCc2ccccc2)c1)C(=O)O` (stereo not given), the EC50 was 2.3 µM in experiment [2] and 10 µM in experiment [3]. Further, the IA entry in experiment [8] was “inactive”.
Take `CCC(Cc1ccc(OC)c(C(=O)NCc2ccc(OCCc3ccccc3)cc2)c1)C(=O)O` (stereo not given): the IA entry in experiment [1] is “inactive”. In addition, the EC50 in experiment [2] is 2.7 µM; in experiment [3] it was 3 µM.
Turning to `CCC(Cc1ccc(OC)c(NC(=O)Nc2ccc(C(F)(F)F)cc2)c1)C(=O)O` (stereo not given), the IA result in experiment [1], in experiment [4] and in experiment [5] was “inactive” throughout.
On to `CCC(Cc1ccc(OC)c(OCCc2ccc(C(F)(F)F)cc2)c1)C(=O)O` (stereo not given), for which the IA result in experiment [5] is “inactive”.
Compound `CCC(Cc1ccc(OC)c(CNC(=O)c2ccc(C(F)(F)F)cc2)c1)C(=O)O` (stereo not given) had an EC50 in experiment [3] above 10 µM.
For `CCC(Cc1ccc(OC)c(C(=O)NCc2ccc(OC(F)(F)F)cc2)c1)C(=O)O` (stereo not given), the EC50 is 0.043 µM in experiment [2] and 0.9 µM in experiment [7]. Moreover, in experiment [5], the IA entry is “inactive”.
As for `CCC(Cc1ccc(OC)c(CCCc2ccc(C(F)(F)F)cc2)c1)C(=O)O` (stereo not given), the IA entry in experiment [5] was “inactive”.
As to `COc1ccc(C(=O)O)cc1C(=O)NCc1ccc(C(F)(F)F)cc1`, the IA entry in experiment [1], in experiment [4] and in experiment [5] was “inactive” throughout.

In general, EC50 refers to the midpoint of the concentration-response curve.
